The values below come from ChEMBL document CHEMBL4680093 (J Med Chem, 2016).

A short description of series [1]: In-vivo inhibition of 11beta-HSD1 activity in C57BL/6 mouse epididymal fat assessed as reduction in cortisone to-cortisol conversion at 30 mg/kg, po measured after 2 hrs by ELISA. In kind it is functional. To be noted: C57BL/6, Epididymal fat pad. The essentials: (§1)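 Male C57BL/6 mice dosed orally once at 3, 10 or 30 mg/kg in sterile water containing 0.5% methylcellulose and 1% Tween80, then sacrificed at 2 or 6 h. Liver and epididymal fat pads incubated ex vivo in culture medium containing cortisone. Cortisol formed was measured by ELISA and reported as % inhibition versus vehicle.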
On the technique in general: ELISA stands for enzyme-linked immunosorbent assay.

Series [2] in a line: In-vivo inhibition of 11beta-HSD1 activity in C57BL/6 mouse liver assessed as reduction in cortisone to-cortisol conversion at 3 mg/kg, po measured after 2 hrs by ELISA. Type of series: functional. To be noted: C57BL/6, Liver. The procedure, abridged: as §1
For series [3], the target named is T1, Nuclear receptor subfamily 1 group I member 2 (Homo sapiens, UniProt O75469).
T1 sequence (O75469 whole entry): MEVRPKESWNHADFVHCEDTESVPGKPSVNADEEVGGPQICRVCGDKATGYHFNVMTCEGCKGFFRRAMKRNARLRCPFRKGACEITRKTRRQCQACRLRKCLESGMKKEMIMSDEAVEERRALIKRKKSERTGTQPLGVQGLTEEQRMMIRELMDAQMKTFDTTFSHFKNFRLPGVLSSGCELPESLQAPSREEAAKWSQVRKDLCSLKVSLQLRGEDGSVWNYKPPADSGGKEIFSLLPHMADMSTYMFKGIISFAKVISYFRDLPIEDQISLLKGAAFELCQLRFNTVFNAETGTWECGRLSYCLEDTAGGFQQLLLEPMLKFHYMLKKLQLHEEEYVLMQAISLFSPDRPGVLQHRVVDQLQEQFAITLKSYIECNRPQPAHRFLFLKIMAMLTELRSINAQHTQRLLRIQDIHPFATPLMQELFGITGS
The experiment in a line: Activation of PXR (unknown origin) at 10 uM relative to rifampicin. Type of series: ADME.

A further series deals with T2, Glucocorticoid receptor (Homo sapiens, UniProt P04150).
T2 sequence (P04150 whole entry): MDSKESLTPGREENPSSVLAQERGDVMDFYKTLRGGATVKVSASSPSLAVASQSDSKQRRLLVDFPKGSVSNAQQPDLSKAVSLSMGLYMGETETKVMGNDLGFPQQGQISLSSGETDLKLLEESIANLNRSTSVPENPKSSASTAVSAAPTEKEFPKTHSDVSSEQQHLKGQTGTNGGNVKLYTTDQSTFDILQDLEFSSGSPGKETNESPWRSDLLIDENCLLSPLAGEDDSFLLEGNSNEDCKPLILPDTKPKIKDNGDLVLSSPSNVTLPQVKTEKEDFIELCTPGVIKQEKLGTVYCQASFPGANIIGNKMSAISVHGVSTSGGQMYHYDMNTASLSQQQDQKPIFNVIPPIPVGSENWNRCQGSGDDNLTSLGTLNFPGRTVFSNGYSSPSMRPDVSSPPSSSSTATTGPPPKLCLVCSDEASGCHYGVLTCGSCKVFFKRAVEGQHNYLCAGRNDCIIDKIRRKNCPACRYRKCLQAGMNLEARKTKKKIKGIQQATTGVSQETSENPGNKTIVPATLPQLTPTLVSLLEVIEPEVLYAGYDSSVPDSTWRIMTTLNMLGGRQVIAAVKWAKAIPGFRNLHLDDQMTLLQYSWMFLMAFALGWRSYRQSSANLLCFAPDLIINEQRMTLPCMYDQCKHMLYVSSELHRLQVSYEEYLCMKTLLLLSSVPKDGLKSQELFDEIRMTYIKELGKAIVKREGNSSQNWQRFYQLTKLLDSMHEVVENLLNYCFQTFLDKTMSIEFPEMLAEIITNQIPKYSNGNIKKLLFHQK
The experiment in a line: Agonist activity at glucocorticoid receptor (unknown origin).

Series [4] addresses T3, Mineralocorticoid receptor (Homo sapiens, UniProt P08235).
T3 sequence (P08235 whole entry): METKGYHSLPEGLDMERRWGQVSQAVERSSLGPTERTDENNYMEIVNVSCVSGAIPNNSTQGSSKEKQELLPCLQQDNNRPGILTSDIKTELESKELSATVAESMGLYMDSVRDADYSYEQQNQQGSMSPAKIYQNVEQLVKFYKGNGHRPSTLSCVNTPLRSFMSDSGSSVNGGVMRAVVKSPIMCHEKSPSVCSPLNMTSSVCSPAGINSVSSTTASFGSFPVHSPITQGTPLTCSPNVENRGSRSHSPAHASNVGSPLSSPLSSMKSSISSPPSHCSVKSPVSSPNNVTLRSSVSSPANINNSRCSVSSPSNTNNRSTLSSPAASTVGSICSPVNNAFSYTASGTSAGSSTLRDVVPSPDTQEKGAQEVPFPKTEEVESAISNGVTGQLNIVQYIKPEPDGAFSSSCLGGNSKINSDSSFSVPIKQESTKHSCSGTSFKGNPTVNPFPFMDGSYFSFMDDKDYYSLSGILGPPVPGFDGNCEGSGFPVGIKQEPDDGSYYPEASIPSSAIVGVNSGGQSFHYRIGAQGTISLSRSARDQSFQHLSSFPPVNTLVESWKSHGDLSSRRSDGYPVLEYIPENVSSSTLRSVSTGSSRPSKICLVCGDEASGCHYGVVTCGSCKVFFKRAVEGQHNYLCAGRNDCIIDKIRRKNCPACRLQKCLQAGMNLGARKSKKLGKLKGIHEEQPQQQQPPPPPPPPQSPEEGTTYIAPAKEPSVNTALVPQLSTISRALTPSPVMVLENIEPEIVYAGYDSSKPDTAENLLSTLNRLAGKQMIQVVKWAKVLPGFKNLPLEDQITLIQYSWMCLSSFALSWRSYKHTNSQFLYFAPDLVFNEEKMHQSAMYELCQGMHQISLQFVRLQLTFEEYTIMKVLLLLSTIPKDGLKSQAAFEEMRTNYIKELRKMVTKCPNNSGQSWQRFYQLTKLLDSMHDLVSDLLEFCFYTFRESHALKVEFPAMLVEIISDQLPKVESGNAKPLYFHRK
The experiment in a line: Agonist activity at mineralocorticoid receptor (unknown origin).

Series [5] can be described thus: Inhibition of PDE3 (unknown origin). On the set-up: species or system Homo sapiens.
Series [6] can be described thus: Toxicity in male dog during 4-week repeated once daily oral-dose toxicity study. To be noted: in vivo, time 4 weeks. On the set-up: species or system Canis lupus familiaris. The essentials:
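Dogs of both sexes were dosed orally once daily for 4 weeks at 25, 100 and 400 mg/kg. Toxicity was assessed and the NOAEL determined.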

The target in series [7] is 11-beta-hydroxysteroid dehydrogenase 1 (Homo sapiens, UniProt P28845). Kind of series: Inhibition of human 11beta-HSD1 expressed in HEK293 cells using cortisone by ELISA.
Sequence of 11-beta-hydroxysteroid dehydrogenase 1 (P28845 whole entry): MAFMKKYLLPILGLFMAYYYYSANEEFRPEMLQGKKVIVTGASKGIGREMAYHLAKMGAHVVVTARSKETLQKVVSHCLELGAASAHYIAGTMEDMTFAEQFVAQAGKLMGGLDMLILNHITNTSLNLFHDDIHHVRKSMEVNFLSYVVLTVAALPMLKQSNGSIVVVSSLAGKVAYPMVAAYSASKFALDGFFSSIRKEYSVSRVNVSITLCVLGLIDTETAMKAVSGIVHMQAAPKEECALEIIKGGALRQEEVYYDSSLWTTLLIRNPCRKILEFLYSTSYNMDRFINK
The next series concerns Mus musculus. Kind of series: Improvement in lipid profile in C57BL/6-Lep^ob (ob/ob) mouse assessed as total cholesterol level at 20 mg/kg, po dosed once daily for 25 days co-treated with 300 mg/kg. po QD for 25 days metformin (reference value: 286.6 +/- 6.3 mg/dl). Particulars: time 25 day.

The term inhibition in vivo denotes the drop in the measured response relative to a control, in per cent. By EC50 is commonly meant the concentration needed to bring the measured effect to its halfway point. The low end stands for higher potency in that assay, the high end for lower potency in that assay. As usually defined, the IC50 is the concentration that gives 50% inhibition. High values mean lower potency, low ones higher potency. What is called NOAEL is the highest tested level that showed no adverse finding. With `C[C@@H]1CN(c2ccc(S(C)(=O)=O)cc2F)CCN1c1nccc(C(=O)NC2C3CC4CC2CC(O)(C4)C3)n1` (some centres undefined), the inhibition in vivo at 30 mg/kg in [1] amounted to 92%. Further, the inhibition in vivo at 3 mg/kg in [2] worked out at 74%. For the same compound, the Activity in [3] was determined as 0%; in the series on Mus musculus, 235 mg/dL. The EC50 (at Glucocorticoid receptor; in series [4]) was over 5 µM each time. For the same compound, the values for the IC50 in series [5] and in series [7] were 5.4 µM and 0.0044 µM, respectively. The same compound registered an NOAEL at 672 h in [6] of 400 mg/kg.
